Measurements: ChEMBL document CHEMBL3632612, “Discovery of WQ-3810: Design, synthesis, and evaluation of 7-(3-alkylaminoazetidin-1-yl)fluoro-quinolones as orally active antibacterial agents” (Eur J Med Chem, 2015)
Values after ≈ are worked out from the molar mass of the structure shown.

Tests used:
Providencia rettgeri = assay: Antibacterial activity against Providencia rettgeri W1008 assessed as growth inhibition at 128 to 0.002 mg/L incubated for 18 hrs at 37 degC by agar dilution method; assay type: functional; conditions: W1008, 18 h
How it was run: (§1)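 Agar dilution on Mueller Hinton agar per Japanese Society of Chemotherapy standard method; about 10⁴ cfu inoculated onto plates holding two-fold dilution series; incubation 37°C, 18 h; MIC read as growth endpoint.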

Klebsiella pneumoniae [1] = assay: Antibacterial activity against Klebsiella pneumoniae KC-1 assessed as growth inhibition at 128 to 0.002 mg/L incubated for 18 hrs at 37 degC by agar dilution method; assay type: functional; conditions: KC-1, 18 h; how it was run: as §1
Proteus vulgaris = assay: Antibacterial activity against Proteus vulgaris IFO3167 assessed as growth inhibition at 128 to 0.002 mg/L incubated for 18 hrs at 37 degC by agar dilution method; assay type: functional; conditions: IFO3167, 18 h; how it was run: as §1
Enterobacter cloacae = assay: Antibacterial activity against Enterobacter cloacae IFO13535 assessed as growth inhibition at 128 to 0.002 mg/L incubated for 18 hrs at 37 degC by agar dilution method; assay type: functional; conditions: IFO13535, 18 h; how it was run: as §1
Pseudomonas aeruginosa [2] = assay: Antibacterial activity against Pseudomonas aeruginosa IFO3445 assessed as growth inhibition at 128 to 0.002 mg/L incubated for 18 hrs at 37 degC by agar dilution method; assay type: functional; conditions: IFO3445, 18 h; how it was run: as §1
Escherichia coli [3] = assay: Antibacterial activity against Escherichia coli NIHJ assessed as growth inhibition at 128 to 0.002 mg/L incubated for 18 hrs at 37 degC by agar dilution method; assay type: functional; how it was run: as §1
[4] = Drug excretion in Sprague-Dawley rat bile assessed as unmetabolized form at 10 mg/kg, po after 24 hrs by HPLC; assay type: ADME, organism-based; conditions: read-out: Drug excretion
How it was run: (§2)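 Six-week male Sprague-Dawley rats, fasted overnight; oral dose suspended in 0.5% methylcellulose, iv dose dissolved in 0.04 N NaOH. Urine from intact rats in metabolic cages, bile from bile duct-cannulated rats, 0–24 h. Bile alkaline-hydrolysed (1 N NaOH, 37°C, 1 h) to convert glucuronides; HPLC with UV 290 nm and internal standard; % of dose; mean ± S.D., three rats.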

Escherichia coli [5] = assay: Antibacterial activity against Escherichia coli 177 assessed as growth inhibition at 128 to 0.002 mg/L incubated for 18 hrs at 37 degC by agar dilution method; assay type: functional; conditions: Escherichia coli, 177, 18 h; how it was run: as §1
Escherichia coli [6] = assay: Antibacterial activity against Escherichia coli KC-14 assessed as growth inhibition at 128 to 0.002 mg/L incubated for 18 hrs at 37 degC by agar dilution method; assay type: functional; conditions: KC-14, 18 h; how it was run: as §1
Serratia marcescens [7] = assay: Antibacterial activity against Serratia marcescens T-55 assessed as growth inhibition at 128 to 0.002 mg/L incubated for 18 hrs at 37 degC by agar dilution method; assay type: functional; conditions: T-55, 18 h; how it was run: as §1
[8] = Drug excretion in Sprague-Dawley rat at 10 mg/kg, po after 24 hrs by HPLC; assay type: ADME, organism-based; conditions: in vivo, read-out: Drug excretion; how it was run: as §2
Salmonella typhimurium = assay: Antibacterial activity against Salmonella typhimurium IFO13245 assessed as growth inhibition at 128 to 0.002 mg/L incubated for 18 hrs at 37 degC by agar dilution method; assay type: functional, Salmonella enterica subsp. enterica serovar Typhimurium; conditions: Salmonella enterica, IFO13245, 18 h; how it was run: as §1
DNA gyrase = DNA gyrase (Escherichia coli, UniProt P0AES4+P0AES6); assay: Inhibition of Escherichia coli DNA gyrase preincubated for 5 mins at 37 degC before addition of relaxed pBR322 as substrate by supercoiling assay; assay type: protein-complex assay
Klebsiella pneumoniae [9] = assay: Antibacterial activity against Klebsiella pneumoniae DT-S assessed as growth inhibition at 128 to 0.002 mg/L incubated for 18 hrs at 37 degC by agar dilution method; assay type: functional; how it was run: as §1
Citrobacter freundii = assay: Antibacterial activity against Citrobacter freundii IFO1268 assessed as growth inhibition at 128 to 0.002 mg/L incubated for 18 hrs at 37 degC by agar dilution method; assay type: functional; conditions: IFO1268, 18 h; how it was run: as §1
[10] = Oral drug absorption in Sprague-Dawley rat at 10 mg/kg, po after 24 hrs by HPLC; assay type: ADME, organism-based; conditions: in vivo
How it was run: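 Absorption rate computed as total urinary plus biliary excretion (% of dose, summed means) after oral dosing divided by total after iv dosing; excretion measured in fasted male Sprague-Dawley rats by HPLC over 24 h, bile glucuronides alkaline-hydrolysed.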

Proteus mirabilis = assay: Antibacterial activity against Proteus mirabilis IFO3849 assessed as growth inhibition at 128 to 0.002 mg/L incubated for 18 hrs at 37 degC by agar dilution method; assay type: functional; conditions: IFO3849, 18 h; how it was run: as §1
[11] = system: Acinetobacter calcoaceticus; assay: Antibacterial activity against Acinetobacter calcoaceticus Ac-54 assessed as growth inhibition at 128 to 0.002 mg/L incubated for 18 hrs at 37 degC by agar dilution method; assay type: functional; conditions: Ac-54, 18 h; how it was run: as §1
[12] = Drug excretion in Sprague-Dawley rat urine at 10 mg/kg, po after 24 hrs by HPLC; assay type: ADME, organism-based; conditions: read-out: Drug excretion; how it was run: as §2
Pseudomonas aeruginosa [13] = assay: Antibacterial activity against Pseudomonas aeruginosa E-2 assessed as growth inhibition at 128 to 0.002 mg/L incubated for 18 hrs at 37 degC by agar dilution method; assay type: functional; conditions: E-2, 18 h; how it was run: as §1
Morganella morganii = assay: Antibacterial activity against Morganella morganii W1026 assessed as growth inhibition at 128 to 0.002 mg/L incubated for 18 hrs at 37 degC by agar dilution method; assay type: functional; conditions: W1026, 18 h; how it was run: as §1
Pseudomonas aeruginosa [14] = assay: Antibacterial activity against Pseudomonas aeruginosa 15846 assessed as growth inhibition at 128 to 0.002 mg/L incubated for 18 hrs at 37 degC by agar dilution method; assay type: functional; conditions: Pseudomonas aeruginosa, 15846, 18 h; how it was run: as §1
Serratia marcescens [15] = assay: Antibacterial activity against Serratia marcescens IFO3736 assessed as growth inhibition at 128 to 0.002 mg/L incubated for 18 hrs at 37 degC by agar dilution method; assay type: functional; conditions: IFO3736, 18 h; how it was run: as §1
[16] = Passive permeability of the compound after 5 hrs at 25 degC by PAMPA assay; assay type: physicochemical; conditions: read-out: Peff
How it was run: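 PAMPA: 10 µM compound in PBS with 5% MeOH in donor, PBS acceptor; 25°C, 5 h; both sides quantified by HPLC; Peff derived from donor/acceptor concentrations, volumes, 0.3 cm² filter area and 18,000 s; mean ± S.D., n=3.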

[17] = Solubility of the compound in JP2 solution at pH 6.8 after 24 hrs at 25 degC by HPLC; assay type: physicochemical
How it was run: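 Excess solid shaken in JP2 (50 mM potassium dihydrogenphosphate, pH 6.8) at 25°C for 24 h to equilibrium, filtered 0.45 µm; filtrate concentration by reversed-phase UPLC, UV 290 nm; mean ± S.D., n=3.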

**Q.** What does the source list for `Cc1c(N2CC(NC(C)C)C2)c(F)cc2c(=O)c(C(=O)O)cn(-c3nc(N)c(F)cc3F)c12`?
**A.** MIC (Providencia rettgeri): 0.17 µg/mL (≈ 0.368 µM); MIC (Klebsiella pneumoniae [1]): 0.17 µg/mL (≈ 0.368 µM); MIC (Proteus vulgaris): 0.17 µg/mL (≈ 0.368 µM); MIC (Enterobacter cloacae): 0.17 µg/mL (≈ 0.368 µM); MIC (Pseudomonas aeruginosa [2]): 0.17 µg/mL (≈ 0.368 µM); MIC (Escherichia coli [3]): 0.01 µg/mL (≈ 0.0217 µM); dose excreted at 24 h [4]: 68%; MIC (Escherichia coli [5]): 0.01 µg/mL (≈ 0.0217 µM); MIC (Escherichia coli [6]): 0.01 µg/mL (≈ 0.0217 µM); MIC (Serratia marcescens [7]): 0.17 µg/mL (≈ 0.368 µM); dose excreted at 24 h [8]: 92%; MIC (Salmonella typhimurium): 0.17 µg/mL (≈ 0.368 µM); IC50 (DNA gyrase): 433 nM; MIC (Klebsiella pneumoniae [9]): 0.17 µg/mL (≈ 0.368 µM); MIC (Citrobacter freundii): 0.17 µg/mL (≈ 0.368 µM); Fa at 24 h [10]: > 90%; MIC (Proteus mirabilis): 0.17 µg/mL (≈ 0.368 µM); MIC [11]: 0.17 µg/mL (≈ 0.368 µM); dose excreted at 24 h [12]: 24%; MIC (Pseudomonas aeruginosa [13]): 0.17 µg/mL (≈ 0.368 µM); MIC (Morganella morganii): 0.17 µg/mL (≈ 0.368 µM); MIC (Pseudomonas aeruginosa [14]): 0.17 µg/mL (≈ 0.368 µM); MIC (Serratia marcescens [15]): 0.17 µg/mL (≈ 0.368 µM); Papp at 5 h [16]: 1.2 ×10⁻⁶ cm/s; solubility at 24 h [17]: 41 µg/mL (≈ 88.9 µM)

**Q.** With `Cc1c(N2CC(NC(C)(C)C)C2)c(F)cc2c(=O)c(C(=O)O)cn(-c3nc(N)c(F)cc3F)c12` as the compound, how does the MIC (Providencia rettgeri) read?
**A.** Its MIC is 0.57 µg/mL (≈ 1.2 µM).

**Q.** What about the MIC (Klebsiella pneumoniae [1]) of the same compound?
**A.** The MIC was 0.57 µg/mL (≈ 1.2 µM).

**Q.** And the MIC (Proteus vulgaris)?
**A.** Its MIC is 0.57 µg/mL (≈ 1.2 µM).

**Q.** And the MIC (Enterobacter cloacae)?
**A.** Its MIC is 0.57 µg/mL (≈ 1.2 µM).

**Q.** What about the MIC (Pseudomonas aeruginosa [2]) of the same compound?
**A.** Its MIC is 0.57 µg/mL (≈ 1.2 µM).

**Q.** What about the MIC (Escherichia coli [3]) of the same compound?
**A.** Its MIC is 0.038 µg/mL (≈ 0.0799 µM).

**Q.** What about the MIC (Escherichia coli [5]) of the same compound?
**A.** The MIC was 0.038 µg/mL (≈ 0.0799 µM).

**Q.** And the MIC (Escherichia coli [6])?
**A.** The MIC was 0.038 µg/mL (≈ 0.0799 µM).

**Q.** And the MIC (Serratia marcescens [7])?
**A.** The MIC was 0.57 µg/mL (≈ 1.2 µM).

**Q.** And the MIC (Salmonella typhimurium)?
**A.** Its MIC is 0.57 µg/mL (≈ 1.2 µM).

**Q.** What about the IC50 (DNA gyrase) of the same compound?
**A.** The IC50 was 694 nM.

**Q.** What about the MIC (Klebsiella pneumoniae [9]) of the same compound?
**A.** The MIC was 0.57 µg/mL (≈ 1.2 µM).

**Q.** What about the MIC (Citrobacter freundii) of the same compound?
**A.** The MIC was 0.57 µg/mL (≈ 1.2 µM).

**Q.** And the MIC (Proteus mirabilis)?
**A.** The MIC was 0.57 µg/mL (≈ 1.2 µM).

**Q.** And the MIC [11]?
**A.** Its MIC is 0.57 µg/mL (≈ 1.2 µM).

**Q.** What about the MIC (Pseudomonas aeruginosa [13]) of the same compound?
**A.** Its MIC is 0.57 µg/mL (≈ 1.2 µM).

**Q.** And the MIC (Morganella morganii)?
**A.** Its MIC is 0.57 µg/mL (≈ 1.2 µM).

**Q.** And the MIC (Pseudomonas aeruginosa [14])?
**A.** Its MIC is 0.57 µg/mL (≈ 1.2 µM).

**Q.** What about the MIC (Serratia marcescens [15]) of the same compound?
**A.** The MIC was 0.57 µg/mL (≈ 1.2 µM).
